The term T/C denotes the ratio of treated to control.

Series [1] deals with P388. The series is described as follows: Antitumor activity against mouse P388 cells allografted in ip dosed DBA/2 mouse administered for 9 days. It counts as functional, organism-based. The essentials: (§1)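 P388 lymphocytic leukemia in DBA/2 mice; one intraperitoneal injection per day for 9 days. […] Injection vehicles were water + alcohol, saline + Tween 80, or aqueous 0.5% citric acid. Some tests were duplicated, and 30-day cures were recorded.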

The subject of series [2] is Mus musculus. Briefly: Toxicity in DBA/2 mouse allografted with mouse P388 cells assessed as change in body weight at 20 mg/kg/day, ip for 9 days compound administered through saline+Tween 80 vehicle. Type of series: organism-based. More on the design: route intraperitoneal. The note with it: in vivo, 216 h. Put shortly: (§2)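 DBA/2 mice bearing P388 lymphocytic leukemia received one intraperitoneal injection per day for 9 days, given in the vehicle named for each test (water/alcohol-based, saline or saline + Tween 80). Toxicity was noted during dosing alongside survival scoring (T/C, treated versus control mean survival time).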

The test system of series [3] is P388. Briefly: Antitumor activity against mouse P388 cells allografted in DBA/2 mouse assessed as host survival at 20 mg/kg/day, ip for 9 days compound administered through water+alcohol vehicle relative to control. It counts as functional. The note with it: route intraperitoneal. The essentials: (§3)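 P388 lymphocytic leukemia in DBA/2 mice. Dosing was one intraperitoneal injection per day for 9 days in the vehicle stated. […] Duplicate tests were run for some doses.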

For series [4], the system named is Mus musculus. The series is described as follows: Toxicity in DBA/2 mouse allografted with mouse P388 cells assessed as change in body weight at 13 mg/kg/day, ip for 9 days compound administered through water+alcohol vehicle. It counts as organism-based. Also on record: route intraperitoneal. The note with it: in vivo, 216 h. The essentials:
as §2

The subject of series [5] is P388. Briefly: Antitumor activity against mouse P388 cells allografted in DBA/2 mouse assessed as host survival at 20 mg/kg/day, ip for 9 days compound administered through 0.5% citric acid vehicle. It counts as functional, organism-based. The essentials: as §1
The test system of series [6] is P388. Briefly: Antitumor activity against mouse P388 cells allografted in DBA/2 mouse assessed as host survival at 13 mg/kg/day, ip for 9 days compound administered through water+alcohol vehicle relative to control. Type of series: functional. The note with it: route intraperitoneal. The essentials:
as §3

The subject of series [7] is Mus musculus. Briefly: Toxicity in DBA/2 mouse allografted with mouse P388 cells assessed as change in body weight at 20 mg/kg/day, ip for 9 days compound administered through water+alcohol vehicle. More on the design: route intraperitoneal. The following applies: in vivo, 216 h. Type of series: organism-based. Put shortly:
as §2

Series [8] concerns P388. Briefly: Antitumor activity against mouse P388 cells allografted in DBA/2 mouse assessed as host survival at 20 mg/kg/day, ip for 9 days compound administered through saline+Tween 80 vehicle relative to control. It counts as functional. The following applies: route intraperitoneal. Put shortly:
as §3

The subject of series [9] is Mus musculus. The series is described as follows: Toxicity in DBA/2 mouse allografted with mouse P388 cells assessed as change in body weight at 2 mg/kg/day, ip for 9 days compound administered through saline vehicle. Type of series: organism-based. More on the design: route intraperitoneal. The following applies: in vivo, 216 h.
Series [10] relates to P388. The series is described as follows: Antitumor activity against mouse P388 cells allografted in DBA/2 mouse assessed as host survival at 5.9 mg/kg/day, ip for 9 days compound administered through water+alcohol vehicle relative to control. It counts as functional. The note with it: route intraperitoneal. Put shortly:
as §3

For series [11], the system named is Mus musculus. The series is described as follows: Toxicity in DBA/2 mouse allografted with mouse P388 cells assessed as change in body weight at 4 mg/kg/day, ip for 9 days compound administered through saline vehicle. The note with it: in vivo, 216 h. Also on record: route intraperitoneal. It counts as organism-based.
Series [12] relates to P388. The series is described as follows: Antitumor activity against mouse P388 cells allografted in DBA/2 mouse assessed as host survival at 4 mg/kg/day, ip for 9 days compound administered through saline vehicle relative to control. It counts as functional. The following applies: route intraperitoneal. The essentials: as §3
For series [13], the system named is Mus musculus. The series is described as follows: Toxicity in DBA/2 mouse allografted with mouse P388 cells assessed as change in body weight at 5.9 mg/kg/day, ip for 9 days compound administered through water+alcohol vehicle. Also on record: route intraperitoneal. The note with it: in vivo, 216 h. It counts as organism-based.
The subject of series [14] is P388. The series is described as follows: Antitumor activity against mouse P388 cells allografted in DBA/2 mouse assessed as host survival at 2 mg/kg/day, ip for 9 days compound administered through saline vehicle relative to control. It counts as functional. The following applies: route intraperitoneal. The essentials: as §3
Series [15] concerns Mus musculus. The series is described as follows: Toxicity in DBA/2 mouse allografted with mouse P388 cells assessed as change in body weight at 320 mg/kg/day, ip for 9 days compound administered through water+alcohol vehicle. Also on record: route intraperitoneal. The following applies: in vivo, 216 h. Type of series: organism-based. Put shortly: as §2
The test system of series [16] is P388. The series is described as follows: Antitumor activity against mouse P388 cells allografted in DBA/2 mouse assessed as host survival at 320 mg/kg/day, ip for 9 days compound administered through water+alcohol vehicle relative to control. It counts as functional. The note with it: route intraperitoneal. The essentials: as §3
Series [17] has as its system P388. The series is described as follows: Antitumor activity against mouse P388 cells allografted in DBA/2 mouse assessed as host survival at 8.8 mg/kg/day, ip for 9 days compound administered through water+alcohol vehicle relative to control. It counts as functional. The following applies: route intraperitoneal. Put shortly: as §3
The subject of series [18] is Mus musculus. The series is described as follows: Toxicity in DBA/2 mouse allografted with mouse P388 cells assessed as change in body weight at 160 mg/kg/day, ip for 9 days compound administered through water+alcohol vehicle. Type of series: organism-based. More on the design: route intraperitoneal. The following applies: in vivo, 216 h. Put shortly:
as §2

Series [19] has as its system P388. The series is described as follows: Antitumor activity against mouse P388 cells allografted in DBA/2 mouse assessed as host survival at 80 mg/kg/day, ip for 9 days compound administered through water+alcohol vehicle relative to control. Type of series: functional. The note with it: route intraperitoneal. The essentials: as §3
Series [20] deals with Mus musculus. Briefly: Toxicity in DBA/2 mouse allografted with mouse P388 cells assessed as change in body weight at 8.8 mg/kg/day, ip for 9 days compound administered through water+alcohol vehicle. It counts as organism-based. More on the design: route intraperitoneal. The note with it: in vivo, 216 h. The essentials:
as §2

Series [21] has as its system Mus musculus. Briefly: Toxicity in DBA/2 mouse allografted with mouse P388 cells assessed as change in body weight at 80 mg/kg/day, ip for 9 days compound administered through water+alcohol vehicle. Also on record: route intraperitoneal. The following applies: in vivo, 216 h. Type of series: organism-based. The essentials:
as §2

In series [22] the test system is Mus musculus. The series is described as follows: Toxicity in DBA/2 mouse allografted with mouse P388 cells assessed as change in body weight at 40 mg/kg/day, ip for 9 days compound administered through water+alcohol vehicle. More on the design: route intraperitoneal. It counts as organism-based. The following applies: in vivo, 216 h. Put shortly: as §2
Series [23] deals with P388. Briefly: Antitumor activity against mouse P388 cells allografted in DBA/2 mouse assessed as host survival at 40 mg/kg/day, ip for 9 days compound administered through water+alcohol vehicle relative to control. It counts as functional. The following applies: route intraperitoneal. The essentials: as §3
The subject of series [24] is P388. Briefly: Antitumor activity against mouse P388 cells allografted in DBA/2 mouse assessed as host survival at 160 mg/kg/day, ip for 9 days compound administered through water+alcohol vehicle relative to control. The note with it: route intraperitoneal. It counts as functional. The essentials: as §3
Series [25] concerns P388. Briefly: Antitumor activity against mouse P388 cells allografted in DBA/2 mouse assessed as disease cure at 365 mg/kg/day, ip for 9 days compound administered through water+alcohol vehicle measured after 30 days. Type of series: functional, organism-based. Put shortly: as §1
Another series concerns L1210. The series is described as follows: Antitumor activity against mouse L1210 cells allografted in DBA/2 mouse at 25 to 200 mg/kg. Type of series: functional, organism-based.

Active and inactive are the calls of the source. The rule behind the calls is not given here.

As for `CCOC(=O)O[C@@H]1C(OC)=C[C@]23CCCN2CCc2cc4c(cc2[C@H]13)OCO4`, the outcome with P388 [1] was inactive.
`CCC(C)(OC(=O)OCC(Cl)(Cl)Cl)C(=O)O[C@@H]1C(OC)=C[C@]23CCCN2CCc2cc4c(cc2[C@H]13)OCO4` (stereo partly drawn): the outcome with P388 [1] was inactive.
Regarding `COC1=C[C@]23CCCN2CCc2cc4c(cc2[C@@H]3[C@@H]1OC(=O)OCc1ccccc1)OCO4`, the result in the series on P388 [1] was inactive.
With `CCOC(=O)C(=O)O[C@@H]1C(OC)=C[C@]23CCCN2CCc2cc4c(cc2[C@H]13)OCO4`, the Activity was -0.1 g in the series on Mus musculus [2], -0.8 g with Mus musculus [4] and -0.2 g in the series on Mus musculus [7]. In addition, the T/C in the series on P388 [3] amounted to 135%; with P388 [6], 154%; in the series with P388 [8] it was 129%. The outcome in the series on P388 [5] was inactive.
For the compound `COC(=O)C[C@](O)(CCC(C)C)C(=O)O[C@@H]1C(OC)=C[C@]23CCCN2CCc2cc4c(cc2[C@H]13)OCO4` [DEOXYHARRINGTONINE], the Activity is listed as 0.8 g with Mus musculus [9], 0 g in the series on Mus musculus [11] and -0.9 g in the series on Mus musculus [13]. In addition, the values for the T/C in the series with P388 [10], in the series on P388 [12] and in the series on P388 [14] were 184%, 174% and 126%, respectively.
Take `COC1=C[C@]23CCCN2CCc2cc4c(cc2[C@@H]3[C@@H]1OC(=O)OCC(Cl)(Cl)Cl)OCO4`: the Activity with Mus musculus [15] is recorded as -1 g; in the series on Mus musculus [18] it was -0.9 g; with Mus musculus [20] it was -0.3 g; in the series with Mus musculus [21], -1.3 g; in the series with Mus musculus [4], -0.5 g; in the series with Mus musculus [22], -0.4 g. Besides, in the series on Mus musculus [7], the Activity was -2.7 g. Further, the T/C in the series with P388 [16] turned out to be 172%; in the series with P388 [17], 170%; in the series with P388 [19] it was 160%; in the series with P388 [3], 128%; with P388 [23], 140%; in the series with P388 [24], 155%. Besides, in the series on P388 [6], the T/C is reported as 138%. For the same compound, the result in the series on P388 [5] was inactive.
With `C=C(CC(=O)OC)C(=O)O[C@@H]1C(OC)=C[C@]23CCCN2CCc2cc4c(cc2[C@H]13)OCO4`, in the series with P388 [25], the outcome was Active. The outcome in the series on L1210 was inactive.

The values are drawn from ChEMBL document CHEMBL3244241, “Synthesis of cephalotaxine esters and correlation of their structures with antitumor activity” (J Med Chem, 1977).
